Published values of several laboratories.
Lines come from different studies, so protocols differ.
Target: Serine/threonine-protein kinase Nek6 (NEK6, Homo sapiens, UniProt Q9HC98)

Structure (SMILES) | effect on | method | concentration | remaining binding [%]
CN(C)c1nccc(-c2cnc3ncccn23)n1 | binding |  | 1 µM | 94
CCN1CCN(Cc2ccc(C(=O)Nc3ccc(C)c(Oc4ccc5c(c4)CC(=O)N5)c3)cc2C(F)(F)F)CC1 | binding | competition with immobilised ligand | 1 µM | 100
CN(c1nccc(-c2cnn3ncccc23)n1)C1CC1 | binding |  | 1 µM | 100
CCCOc1ccc([C@@H]2[C@@H](C(=O)O)[C@H](c3ccc4c(c3)OCO4)CN2CC(=O)Nc2c(CC)cccc2CC)cc1 | cell-free assay | competition with immobilised ligand | 1 µM | 92
FC(F)(F)Oc1cccc(-c2cnc3ccc(-c4ccncc4)nn23)c1 | cell-free assay | competition with immobilised ligand | 5 µM | 85
COc1cnc(Nc2cccc(S(N)(=O)=O)c2)nc1N1CCN(c2ccccc2)CC1 | binding | competition with immobilised ligand | 1 µM | 100
O=C(c1ccc(Nc2nccc(-c3cc4ccccc4s3)n2)cc1)N1CCC(N2CCCC2)CC1 | binding | competition with immobilised ligand | 1 µM | 87
C[C@H](c1cccc(C#N)c1)n1cc(Cl)cc(C(N)=O)c1=N | cell-free assay | competition with immobilised ligand | 1 µM | 94
C[C@@H](c1ccc(-n2cnc3c(N)ncnc32)cc1)N1CCc2nn(C)c(Cc3ccccc3)c2C1=O | binding | competition with immobilised ligand | 0.1 µM | 90
O=C(NCC1CCOCC1)c1n[nH]cc1NC(=O)c1c(F)cccc1F | binding | competition with immobilised ligand | 1 µM | 90
Cc1cnn2ncc(-c3ccnc(N(C)C)n3)c2c1 | binding |  | 1 µM | 100
C=CC(=O)N1CCC(C(=O)NCC(=O)N2CCN(c3nc(-c4cnc(N)nc4C(F)F)nc(N4CCOCC4)n3)CC2)CC1 | binding | competition with immobilised ligand | 1 µM | 95
CC1=C(C#N)[C@@H](c2ccc3[nH]nc(C)c3c2)C(C#N)=C(c2ccc(Cl)cc2)N1 | cell-free assay | competition with immobilised ligand | 1 µM | 100
C[C@H]1CCN(c2nccc(-c3cnn4ncccc34)n2)C1 | binding |  | 1 µM | 100
O=C(N[C@H]1CCCCC/C=C\C2C[C@@]2(C(=O)O)NC(=O)[C@@H]2C[C@@H](Oc3ccncc3)CN2C1=O)OC1CCCC1 (stereo partly shown) | binding | competition with immobilised ligand | 1 µM | 87
CN(CCCC(F)(F)F)c1nccc(-c2cnn3ncccc23)n1 | binding |  | 1 µM | 100
COc1cc(-c2cn(C3CCc4ccccc4N(CC(F)(F)F)C3=O)nn2)ccc1-n1ccc(C)n1 (stereo not shown) | cell-free assay | competition with immobilised ligand | 1 µM | 100
O=C(c1ccc(Nc2ncc(Cl)c(-c3ccc(Cl)s3)n2)cc1)N1CCC(N2CCCC2)CC1 | binding | competition with immobilised ligand | 1 µM | 9.9
O=C(NCc1ncc(C(F)(F)F)cc1Cl)c1ccc2c(c1)C1(CCS(=O)(=O)CC1)[C@H](C1CC1)N2S(=O)(=O)c1ccc(F)cc1 | cell-free assay | competition with immobilised ligand | 1 µM | 100
N[C@@H]1CCN(c2nccc(-c3cnn4ncccc34)n2)C1 | binding |  | 1 µM | 100
NS(=O)(=O)c1cc(NC(=O)C2(c3ccccc3Cl)CC2)ccc1Oc1cccc(Cl)c1 | cell-free assay | competition with immobilised ligand | 1 µM | 81
O=C(c1ccc(Nc2ncc(Cl)c(-c3cc4ccccc4s3)n2)cc1)N1CCC(N2CCCC2)CC1 | binding | competition with immobilised ligand | 1 µM | 35
